In paper PMC6018888 (Drug Design, Development and Therapy, 2018):

Assays:
Assay type in all cases: in vivo, human
serum urate (sUA) = assay: Pharmacodynamics: serum urate; details: for mean reduction of serum urate after 24 hours: multiple verinurad 10 mg doses
Outline: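 Healthy males (screening sUA >4.5 mg/dL) took oral modified-release 2.5 mg tablets or placebo (6:2 per panel) once daily for 7 days (days 6–12), after a moderate-fat breakfast. Japanese panels received 2.5–15 mg and non-Asian subjects 10 mg. Serum sampled predose days 1, 6 and 8–12, then to 72 h (day 12). Maximum percent change from baseline and its timing were read directly from concentration–time data.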

[1] = tested on: urinary excretion of uric acid; assay: Pharmacodynamics: urinary uric acid excretion; details: for CLUR0–24 / FEUA0–24: mean (95% CI); for percent change from baseline in AeUR over 0–6 hours: non-Asian subjects
Outline: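 Total-catch urine was collected at 6- or 12-h intervals from predose to 72 h after dosing on days 1 (fasted ≥10 h, no food 4 h postdose) and 12, and to 24 h on day 6 (fed). Urine uric acid, urine creatinine and serum creatinine were measured. CLUR0–24 = urinary uric acid amount ÷ urate AUC0–24. FEUA0–24 = CLUR0–24 ÷ creatinine clearance × 100.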

[2] = Verinurad plasma pharmacokinetics, Phase I single and multiple dose study
Outline: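 Oral modified-release tablets were given once as a single dose on day 1 (fasted overnight ≥10 h) and day 6 (after a moderate-fat breakfast), then daily fed through day 12. Serial plasma was sampled to 72 h on days 1 and 12, to 24 h on day 6, and predose on days 8–11. Samples were stored at −70°C. Cmax and AUC0–24 came from noncompartmental analysis, with comparisons as geometric mean ratios.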

[3] = Japanese subjects, 2.5 mg multiple once-daily doses, fed
[4] = Japanese subjects, 5 mg multiple once-daily doses, fed
[5] = Japanese subjects, 10 mg multiple once-daily doses, fed
[6] = Japanese subjects, 15 mg multiple once-daily doses, fed
[7] = non-Asian subjects, 10 mg multiple once-daily dosing, fed
[8] = Japanese subjects, 2.5 mg multiple dose, fed
[9] = Japanese subjects, 2.5 mg single dose, fasted
[10] = Japanese subjects, 2.5 mg single dose, fed
[11] = Japanese subjects, 5 mg multiple dose, fed
[12] = Japanese subjects, 5 mg single dose, fasted
[13] = Japanese subjects, 5 mg single dose, fed
[14] = Japanese subjects, 10 mg multiple dose, fed
[15] = Japanese subjects, 10 mg single dose, fasted
[16] = Japanese subjects, 10 mg single dose, fed
[17] = Japanese subjects, 15 mg multiple dose, fed
[18] = Japanese subjects, 15 mg single dose, fasted
[19] = Japanese subjects, 15 mg single dose, fed
[20] = Non-Asian subjects, 10 mg multiple dose, fed
[21] = Non-Asian subjects, 10 mg single dose, fasted
[22] = Non-Asian subjects, 10 mg single dose, fed

CC(C)(Sc1ccncc1-c1ccc(C#N)c2ccccc12)C(=O)O [verinurad]
time of maximum reduction in sUA (serum urate (sUA); Japanese and non-Asian subjects, multiple once-daily doses, fed): ≤ 12 hours postdose | sUA least square mean maximum percent change from baseline at 12 hours (serum urate (sUA); [3]): −31% | sUA percent change from baseline at 24 hours (serum urate (sUA); [3]): −16% | sUA least square mean maximum percent change from baseline at 12 hours (serum urate (sUA); [4]): −50% | sUA percent change from baseline at 24 hours (serum urate (sUA); [4]): −31% | sUA least square mean maximum percent change from baseline at 12 hours (serum urate (sUA); [5]): −62% | sUA percent change from baseline at 24 hours (serum urate (sUA); [5]): −46% | sUA concentration at maximum reduction (serum urate (sUA); [6]): < 2 mg/dL | sUA least square mean maximum percent change from baseline at 12 hours (serum urate (sUA); [6]): −74% | sUA percent change from baseline at 24 hours (serum urate (sUA); [6]): −55% | mean reduction of serum urate after 24 hours (serum urate (sUA); Japanese subjects): 46% | sUA maximum percent change from baseline (serum urate (sUA); [7]): −58% | sUA percent change from baseline at 24 hours postdose (serum urate (sUA); [7]): −44% | mean reduction of serum urate after 24 hours (serum urate (sUA); non-Asian subjects): 44% | CLUR0–24 [1, 8]: 12.2 (10.3–14.2) mL/min | FEUA0–24 [1, 8]: 7.57 (6.74–8.41) % | CLUR0–24 [1, 9]: 7.82 (6.90–8.74) mL/min | FEUA0–24 [1, 9]: 7.72 (6.01–9.43) % | CLUR0–24 [1, 10]: 11.4 (9.74–13.0) mL/min | FEUA0–24 [1, 10]: 7.75 (6.80–8.70) % | percent change from baseline in AeUR, 0–6 hour interval ([1]; Japanese subjects, 2.5 mg, day 1 (fasted)): 18% | percent change from baseline in AeUR, 0–6 hour interval ([1]; Japanese subjects, 2.5 mg, day 6 (fed)): 62% | percent change from baseline in AeUR, 0–6 hour interval ([1]; Japanese subjects, 2.5 mg, day 12 (steady-state, fed)): −17% | CLUR0–24 [1, 11]: 13.7 (9.35–18.1) mL/min | FEUA0–24 [1, 11]: 14.5 (9.93–19.1) % | CLUR0–24 [1, 12]: 10.9 (8.88–12.9) mL/min | FEUA0–24 [1, 12]: 9.05 (7.20–10.9) % | CLUR0–24 [1, 13]: 16.0 (11.7–20.3) mL/min | FEUA0–24 [1, 13]: 11.2 (7.42–14.9) % | percent change from baseline in AeUR, 0–6 hour interval ([1]; Japanese subjects, 5 mg, day 1 (fasted)): 59% | percent change from baseline in AeUR, 0–6 hour interval ([1]; Japanese subjects, 5 mg, day 6 (fed)): 114% | percent change from baseline in AeUR, 0–6 hour interval ([1]; Japanese subjects, 5 mg, day 12 (steady-state, fed)): −35% | CLUR0–24 [1, 14]: 19.7 (16.7–22.7) mL/min | FEUA0–24 [1, 14]: 13.7 (10.8–16.6) % | CLUR0–24 [1, 15]: 14.3 (10.7–17.9) mL/min | FEUA0–24 [1, 15]: 10.8 (7.87–13.6) % | CLUR0–24 [1, 16]: 16.0 (9.88–22.1) mL/min | FEUA0–24 [1, 16]: 20.5 (11.3–29.6) % | percent change from baseline in AeUR, 0–6 hour interval ([1]; Japanese subjects, 10 mg, day 1 (fasted)): 114% | percent change from baseline in AeUR, 0–6 hour interval ([1]; Japanese subjects, 10 mg, day 6 (fed)): 131% | percent change from baseline in AeUR, 0–6 hour interval ([1]; Japanese subjects, 10 mg, day 12 (steady-state, fed)): −33% | CLUR0–24 [1, 17]: 23.9 (14.9–32.9) mL/min | FEUA0–24 [1, 17]: 16.0 (10.7–21.2) % | CLUR0–24 [1, 18]: 15.0 (6.40–23.6) mL/min | FEUA0–24 [1, 18]: 14.5 (7.08–22.0) % | CLUR0–24 [1, 19]: 12.1 (4.04–20.2) mL/min | FEUA0–24 [1, 19]: 9.61 (2.96–16.3) % | percent change from baseline in AeUR, 0–6 hour interval ([1]; Japanese subjects, 15 mg, day 1 (fasted)): 77% | percent change from baseline in AeUR, 0–6 hour interval ([1]; Japanese subjects, 15 mg, day 6 (fed)): 49% | percent change from baseline in AeUR, 0–6 hour interval ([1]; Japanese subjects, 15 mg, day 12 (steady-state, fed)): 6% | CLUR0–24 [1, 20]: 20.6 (13.7–27.4) mL/min | FEUA0–24 [1, 20]: 13.2 (8.45–17.9) % | CLUR0–24 [1, 21]: 15.3 (7.35–23.3) mL/min | FEUA0–24 [1, 21]: 10.4 (4.84–16.0) % | CLUR0–24 [1, 22]: 18.6 (8.95–28.2) mL/min | FEUA0–24 [1, 22]: 11.7 (6.44–17.0) % | percent change from baseline in AeUR over 0–6 hours ([1]; 10 mg, day 1): 70% | percent change from baseline in AeUR over 0–6 hours ([1]; 10 mg, day 6): 141% | percent change from baseline in AeUR over 0–6 hours ([1]; 10 mg, day 12): -41% | AUC0–24 GMR, % (95% CI), Japanese/non-Asian ([2]; 10 mg multiple dose, fed): 123 (93.0–162) % | AUC0–24 GMR, % (95% CI), Japanese/non-Asian, bodyweight normalized to 70 kg ([2]; 10 mg multiple dose, fed): 96.9 (77.4–121) % | Cmax GMR, % (95% CI), Japanese/non-Asian ([2]; 10 mg multiple dose, fed): 138 (112–171) % | Cmax GMR, % (95% CI), Japanese/non-Asian, bodyweight normalized to 70 kg ([2]; 10 mg multiple dose, fed): 109 (94.4–126) % | AUC0–24 GMR, % (95% CI), Japanese/non-Asian ([2]; 10 mg single dose, fasted): 134 (111–161) % | AUC0–24 GMR, % (95% CI), Japanese/non-Asian, bodyweight normalized to 70 kg ([2]; 10 mg single dose, fasted): 106 (84.5–132) % | Cmax GMR, % (95% CI), Japanese/non-Asian ([2]; 10 mg single dose, fasted): 199 (167–237) % | Cmax GMR, % (95% CI), Japanese/non-Asian, bodyweight normalized to 70 kg ([2]; 10 mg single dose, fasted): 157 (132–187) %
